Screening data deposited in PubChem by Broad Institute.
In the library only some 2.5% were active in any assay of this set; here they are far more common.
MLL AF4-AF9 inh: inhibitors of AF4 peptide binding to AF9, primary screen, biochemical, AlphaScreen, biotin-AF4 peptide, FLAG-AF9, single point; AID 651704, 2012; hit rate 0.47% among 350,000; inhibition, % at 10 µM; Protein AF-9 (Homo sapiens), P42568;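 active = every replicate reaching a set inhibition limit, whatever the replicate mean, cut at about 25% in these data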
Target sequence (P42568 whole entry, looked up): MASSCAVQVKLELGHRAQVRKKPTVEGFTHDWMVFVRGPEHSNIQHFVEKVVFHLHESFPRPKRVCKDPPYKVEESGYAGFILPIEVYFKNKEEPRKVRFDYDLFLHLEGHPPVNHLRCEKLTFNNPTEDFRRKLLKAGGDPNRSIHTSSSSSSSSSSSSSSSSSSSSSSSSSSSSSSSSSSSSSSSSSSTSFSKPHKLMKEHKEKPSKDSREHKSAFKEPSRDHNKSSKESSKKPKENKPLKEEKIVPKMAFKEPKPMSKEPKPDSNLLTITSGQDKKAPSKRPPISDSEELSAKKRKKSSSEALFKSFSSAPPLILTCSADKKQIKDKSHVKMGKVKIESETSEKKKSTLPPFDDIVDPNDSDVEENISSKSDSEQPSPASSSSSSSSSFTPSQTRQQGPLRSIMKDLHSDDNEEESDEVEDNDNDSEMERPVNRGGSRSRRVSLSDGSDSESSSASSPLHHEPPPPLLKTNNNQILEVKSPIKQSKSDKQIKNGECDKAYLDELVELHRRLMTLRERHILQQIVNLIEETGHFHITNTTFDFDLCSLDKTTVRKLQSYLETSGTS
N-glyco inh: increase of ERlucT glycosylation luciferase signal, primary screen, N-linked glycosylation inhibitor project, D54 ERlucT cells, luminescence, set 2 | hit rate 0.23% among 360,000 | AID 588692, 2011 | reporter increase, % at 12.5 µM | D54 ERlucT glycosylation luciferase reporter, 24 h; percent of 100 nM tunicamycin response;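 active = mean luciferase reporter signal, scaled so untreated is 0 and the glycosylation-blocking control 100, at or above a set limit in every replicate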;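 note: luciferase carries N-glycosylation sites so blocking glycosylation raises the light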
PAX8 reporter: inhibitors of PAX8-driven TPO luciferase reporter, primary screen, RMG-I cells, single concentration; SteadyGlo, 24 h; inhibition, % at 12.6 µM; hit rate 1.2% among 360,000; AID 652154, 2013;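 active = mean replicate inhibition at least 60% with every replicate also reaching 60%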;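 note: luciferase light reporting Pax8 driven TPO promoter activity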
EWS-Fli inh: EWS/Fli-driven NR0B1 reporter inhibitors, primary screen, A673 cells, NR0B1 luciferase, luminescence, MLPCN library; viability-normalised; inhibition, % at 12.6 µM; hit rate 0.67% among 350,000; AID 651661, 2012;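 active = mean inhibition of at least 50% after viability correction, with every replicate also passing that limit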;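 note: firefly luciferase signal divided by Alamar Blue viability fluorescence both relative to DMSO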
Env fusion inh: inhibitors of HIV-1 Env-driven cell-cell fusion, primary screen, HeLa-JRFL effector, CEM21 target cells, luciferase; inhibition, % at 12.3 µM; hit rate 1.1% among 360,000; AID 651610, 2012;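 active = mean replicate inhibition score of at least 50 and every replicate individually at or above 50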
FN deposition inh: inhibitors of fibronectin matrix deposition, primary screen, AH1F cells, Alexa488-fibronectin fluorescence, plate reader; AH1F fibroblasts, overnight; inhibition, % at 12.6 µM; hit rate 0.086% among 350,000; AID 743247, 2014;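 active = mean inhibition across replicates of 30% or more, regardless of how many single replicates reach that level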
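Measured by – fluorescence 485/525 nm · System – AH1F fibroblast monolayer, labelled fibronectin deposition · Amount – 10000 cells per well · Buffer or medium – serum-reduced DMEM (2% serum) · Doses – single dose, pinned · Also added – fluorescent fibronectin at 24 nM final · Schedule – 1 h cell attachment, overnight exposure to compound and label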
Each line names hits and unclear results; the compound was inactive in the other large screens.

CCC(=O)N1C[C@@H](C)[C@@H](OC)CN(C)C(=O)c2ccc(NC(=O)Nc3ccc(Cl)cc3)cc2OC[C@H]1C	none (no result: N-glyco inh)
N#C/C(=C\c1cccnc1)c1nc2ccccc2[nH]1	N-glyco inh 42
COCC#Cc1cnc2c(c1)C(=O)N([C@H](C)CO)C[C@H](C)[C@@H](CN(C)C(C)=O)O2	none (no result: N-glyco inh, PAX8 reporter)
Cc1noc(C)c1NC(=O)Nc1ccc2c(c1)C(=O)N([C@@H](C)CO)C[C@H](C)[C@@H](CN(C)S(=O)(=O)c1cn(C)cn1)O2	none (no result: N-glyco inh, PAX8 reporter, Env fusion inh, FN deposition inh)
COc1cccc(S(=O)(=O)Nc2ccc3c(c2)[C@@H]2C[C@@H](CC(=O)NCc4ccccc4F)O[C@@H](CO)[C@@H]2O3)c1	MLL AF4-AF9 inh inconclusive, PAX8 reporter 68 (no result: N-glyco inh, FN deposition inh)
Cc1ccc(S(=O)(=O)N(C)C[C@@H]2OCCCC[C@@H](C)Oc3ccc(NS(=O)(=O)c4ccc(Cl)cc4)cc3C(=O)N([C@@H](C)CO)C[C@@H]2C)cc1	none (no result: N-glyco inh)
C[C@H]1CCCCO[C@H](CN(C)C(=O)Nc2ccc3c(c2)OCO3)[C@@H](C)CN([C@@H](C)CO)C(=O)c2cc(NC(=O)CCC(F)(F)F)ccc2O1	none (no result: N-glyco inh, PAX8 reporter, FN deposition inh)
CN1C(=O)c2cc(NC(=O)C3CC3)ccc2OC[C@@H]2O[C@H](CC(=O)O)CC[C@@H]21	none (no result: N-glyco inh, PAX8 reporter, Env fusion inh)
COc1cccc(-c2sc3ccc(OC)cc3c2-c2ccc(OCCN(C)C)cc2)c1	PAX8 reporter 68.3
COCCN(C(=O)COC(=O)/C=C/c1nc2ccccc2s1)c1c(N)n(Cc2ccccc2)c(=O)[nH]c1=O	PAX8 reporter 76
C[C@@H]1CN([C@@H](C)CO)C(=O)c2cc(NS(=O)(=O)c3cn(C)cn3)ccc2O[C@@H](C)CCCCO[C@@H]1CN(C)C(=O)Nc1ccc(F)cc1	none (no result: N-glyco inh)
COc1ccc(-c2cn(CC[C@@H]3CC[C@H](NC(=O)Cc4ccccn4)[C@H](CO)O3)nn2)cc1	PAX8 reporter 90 (no result: N-glyco inh, FN deposition inh)
CCN1CCN(Cc2ccc(NC(=O)c3cc(NC(=O)c4cc(C)on4)cc(OC)c3)cc2C(F)(F)F)CC1	none (no result: Env fusion inh)
Cc1cc(C)cc(N(C(=O)Cc2cccs2)C(C(=O)NC2CCCCC2)c2ccccn2)c1 (stereo not given)	Env fusion inh 119 (no result: MLL AF4-AF9 inh, PAX8 reporter, EWS-Fli inh)
CSc1ccccc1NC(=O)c1cc(S(=O)(=O)N(C)C)ccc1N1CCCC1	none (no result: EWS-Fli inh, FN deposition inh)
COc1ccc(S(=O)(=O)Nc2ccc3c(c2)C(=O)N([C@H](C)CO)C[C@H](C)[C@H](CN(C)Cc2ccc(C(F)(F)F)cc2)OCCCC[C@H](C)O3)cc1	PAX8 reporter 108 (no result: N-glyco inh)
O=C(C[C@@H]1C[C@@H]2c3cc(NC(=O)Nc4ccc(F)cc4)ccc3O[C@@H]2[C@@H](CO)O1)NCC1CC1	none (no result: MLL AF4-AF9 inh, N-glyco inh, Env fusion inh)
CC(C)C#Cc1ccc2c(c1)O[C@@H](CN(C)C(=O)c1cccnc1)[C@H](C)CN([C@@H](C)CO)S2(=O)=O	none (no result: N-glyco inh, PAX8 reporter, FN deposition inh)
Cc1nc2ccc3nc(NC(=O)c4ccc5c(c4)OCCO5)sc3c2s1	none (no result: MLL AF4-AF9 inh, PAX8 reporter, EWS-Fli inh, Env fusion inh, FN deposition inh)
COc1ccccc1-c1cnc2c(c1)C(=O)N([C@H](C)CO)C[C@H](C)[C@H](CN(C)Cc1cncnc1)O2	none (no result: N-glyco inh, PAX8 reporter, FN deposition inh)
CC(C)C1C(=O)N(Cc2cn(CCC3OCCCO3)nn2)CCS(=O)(=O)N1Cc1ccc(-c2ccc(Cl)nc2)cc1 (stereo not given)	PAX8 reporter 74
O=C(C[C@@H]1C[C@H]2c3cc(NC(=O)C4CCOCC4)ccc3O[C@H]2[C@H](CO)O1)NCC(F)(F)F	none (no result: N-glyco inh, FN deposition inh)
CCCNC(=O)C[C@H]1CC[C@@H]2[C@@H](COc3ccc(NC(=O)Nc4c(C)noc4C)cc3C(=O)N2C)O1	none (no result: N-glyco inh, Env fusion inh)
COc1ccc(-c2cc(C(=O)NNC(=S)NC(=O)c3c(-c4ccccc4)noc3C)[nH]n2)cc1	Env fusion inh 69.4 (no result: FN deposition inh)
Cc1ccc(NC(=O)c2ccc(-c3nn(C)c(=O)c4ccccc34)cc2)cc1	Env fusion inh 75 (no result: MLL AF4-AF9 inh, PAX8 reporter, EWS-Fli inh, FN deposition inh)
O=C(C[C@H]1CC[C@@H]2[C@H](COC[C@H](O)CN2Cc2ccc(Oc3ccccc3)cc2)O1)N1CCc2ccccc2C1	none (no result: N-glyco inh, FN deposition inh)
COc1ccccc1-c1cnc2c(c1)C(=O)N([C@@H](C)CO)C[C@@H](C)[C@H](CN(C)Cc1cncnc1)O2	none (no result: N-glyco inh, PAX8 reporter, FN deposition inh)
C[C@H](CO)N1C[C@H](C)[C@H](CN(C)S(=O)(=O)c2cn(C)cn2)Oc2ccc(NS(=O)(=O)c3cccs3)cc2CC1=O	none (no result: N-glyco inh, FN deposition inh)
CCOC(=O)c1cc2c(=Cc3ccc(N(C)C)cc3)c3ccccc3n2[n+]1C	MLL AF4-AF9 inh 52, N-glyco inh 40
O=C(OCc1ccccc1)N(CCCCN(CCCNCc1ccccc1)C(=O)OCc1ccccc1)CCCNCc1ccccc1	PAX8 reporter 98, EWS-Fli inh inconclusive
C[C@H](CO)N1C[C@H](C)[C@H](CN(C)CC2CC2)OCCCC[C@H](C)Oc2ccc(NC(=O)Nc3ccc(C(F)(F)F)cc3)cc2C1=O	PAX8 reporter 73 (no result: N-glyco inh, Env fusion inh, FN deposition inh)
COc1cc(C(CCN2CCCC(C)C2)c2c(OC)cc(OC)c3c2OC(=O)CC3c2ccc(N(C)C)cc2)cc(OC)c1OC (stereo not given)	none (no result: MLL AF4-AF9 inh, PAX8 reporter, EWS-Fli inh, Env fusion inh, FN deposition inh)
